≈ marks a conversion by molar mass, not a printed value.
Experiments:
[1] = Selectivity index, ratio of CC50 for human KB cells to EC50 for HRV2 by visual assay
Procedure, shortened: (§1)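 Cell-culture cytopathic-effect (CPE) assays against HRV-2 and HRV-14. Antiviral EC50 and cytotoxic CC50 were each taken in µg/ml, with inhibition read either visually or by neutral red uptake. SI = CC50/EC50 for each read-out. Where viral CPE could not be told apart from drug cytotoxicity, this was flagged in a footnote.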

rhinovirus B14 [2] = assay: Antiviral activity against HRV14 in human KB cells assessed as cytopathic effect by visual assay; type: functional, organism-based; conditions: Rhinovirus B
Procedure, shortened: (§2)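 Cell-culture cytopathic-effect assays run in parallel on strains HRV-2 and HRV-14, each read both visually and by neutral red uptake. Antiviral EC50 and cytotoxic CC50 are expressed in µg/ml.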

[3] = Selectivity index, ratio of CC50 for human KB cells to EC50 for HRV14 by neutral red uptake assay; procedure, shortened: as §1
[4] = Cytotoxicity against human KB cells by neutral red uptake assay; type: cell-based; procedure, shortened: as §2
rhinovirus A2 [5] = assay: Antiviral activity against HRV2 in human KB cells assessed as cytopathic effect by visual assay; type: functional, organism-based; conditions: Rhinovirus A; procedure, shortened: as §2
[6] = Selectivity index, ratio of CC50 for human KB cells to EC50 for HRV14 by visual assay; procedure, shortened: as §1
rhinovirus B14 [7] = assay: Antiviral activity against HRV14 in human KB cells assessed as cytopathic effect by neutral red uptake assay; type: functional, organism-based; conditions: Rhinovirus B; procedure, shortened: as §2
[8] = Cytotoxicity against human KB cells by visual assay; type: cell-based; procedure, shortened: as §2
[9] = Selectivity index, ratio of CC50 for human KB cells to EC50 for HRV2 by neutral red uptake assay; procedure, shortened: as §1
rhinovirus A2 [10] = assay: Antiviral activity against HRV2 in human KB cells assessed as cytopathic effect by neutral red uptake assay; type: functional, organism-based; conditions: Rhinovirus A; procedure, shortened: as §2

Compound	Ratio CC50/EC50 [1]	EC50 (rhinovirus B14 [2]) [µg/mL]	Ratio CC50/EC50 [3]	CC50 [4] [µg/mL]	EC50 (rhinovirus A2 [5]) [µg/mL]	Ratio CC50/EC50 [6]	EC50 (rhinovirus B14 [7]) [µg/mL]	CC50 [8] [µg/mL]	Ratio CC50/EC50 [9]	EC50 (rhinovirus A2 [10]) [µg/mL]
CCOC(=O)c1ccc(OCCC2CCN(c3ccnnc3Cl)CC2)nc1	>3125	< 0.032	>3125	> 100	< 0.032	>3125	< 0.032	> 100	>3125	< 0.032
Clc1cc(N2CCN(CCOc3ccc(-n4cnnc4)cc3)CC2)c(Cl)nn1	–	12 (≈ 28.6 µM)	2.5	39 (≈ 92.8 µM)	> 100	3	15 (≈ 35.7 µM)	35 (≈ 83.3 µM)	–	> 42
O=Cc1ccc(OCCN2CCN(c3cc(Cl)nnc3Cl)CC2)cc1	–	43 (≈ 113 µM)	–	43 (≈ 113 µM)	> 56	>2	> 43	56 (≈ 147 µM)	1.1	46 (≈ 121 µM)
CCCCc1ccc(OCCN2CCN(c3cc(Cl)nnc3Cl)CC2)cc1	1.8	0.15 (≈ 0.366 µM)	3.5	1.9 (≈ 4.64 µM)	5.7 (≈ 13.9 µM)	120	0.55 (≈ 1.34 µM)	10 (≈ 24.4 µM)	–	> 1.9
CCOC(=O)c1ccc(OCCC2CCN(c3ccc(C)nn3)CC2)cc1 [PIRODAVIR]	>3125	0.081 (≈ 0.219 µM)	>1000	> 10	< 0.0032	>123	0.01 (≈ 0.0271 µM)	> 10	>3125	< 0.0032
CCOc1ccc(OCCN2CCN(c3cc(Cl)nnc3Cl)CC2)cc1	–	0.036 (≈ 0.0906 µM)	>370	12 (≈ 30.2 µM)	> 35	972	< 0.032	35 (≈ 88.1 µM)	–	> 12
COC(=O)c1ccc(OCCC2CCN(c3cc(Cl)nnc3Cl)CC2)cc1	97	7.1 (≈ 17.3 µM)	–	4.7 (≈ 11.5 µM)	0.31 (≈ 0.756 µM)	8	> 4.7	30 (≈ 73.1 µM)	58	0.1 (≈ 0.244 µM)
